From BindingDB's records for doi:10.1021/jm950541c (Georgia Institute of Technology, 1996)

Target: T1, Calpain-2 catalytic subunit (Homo sapiens, UniProt P17655)
T1 sequence (P17655 whole entry): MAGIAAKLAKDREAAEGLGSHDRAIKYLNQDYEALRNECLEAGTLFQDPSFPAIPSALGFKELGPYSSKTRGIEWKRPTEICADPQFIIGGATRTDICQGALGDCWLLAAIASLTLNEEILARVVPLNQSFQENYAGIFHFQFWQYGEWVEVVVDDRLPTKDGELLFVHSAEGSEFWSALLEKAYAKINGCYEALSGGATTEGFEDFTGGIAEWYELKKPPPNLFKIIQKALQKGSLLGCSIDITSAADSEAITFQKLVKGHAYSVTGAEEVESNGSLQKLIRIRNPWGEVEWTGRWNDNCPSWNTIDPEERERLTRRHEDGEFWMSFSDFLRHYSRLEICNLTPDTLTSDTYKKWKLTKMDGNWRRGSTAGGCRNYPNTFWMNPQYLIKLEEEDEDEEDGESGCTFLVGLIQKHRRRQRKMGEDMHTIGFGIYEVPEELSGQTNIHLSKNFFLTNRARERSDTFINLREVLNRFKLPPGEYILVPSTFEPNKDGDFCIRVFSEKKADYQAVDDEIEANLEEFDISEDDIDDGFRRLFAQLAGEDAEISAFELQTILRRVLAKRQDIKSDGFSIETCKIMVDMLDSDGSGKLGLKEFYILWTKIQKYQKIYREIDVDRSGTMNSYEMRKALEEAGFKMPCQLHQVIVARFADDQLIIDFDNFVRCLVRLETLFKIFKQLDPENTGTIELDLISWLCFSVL
Experiment: Compound was evaluated for the inhibition of Cysteine protease Calpain 2
Summary of the method: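 Calpain assay in 25 mM Tris, pH 8.0, with 10 mM CaCl₂ and 5% DMSO. Suc-Leu-AMC hydrolysis was read as initial velocity (t = 30-60 s) after a 30 s delay, at room temperature. Five or more inhibitor concentrations (not above 2 × K_obs) were used at two fixed substrate levels. Ki came from Dixon plots (1/v vs I) averaged over triplicates.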

SMILES	Ki [nM]
CCNC(=O)C(=O)C(CC)NC(=O)C(CC(C)C)NC(=O)c1ccc2ccccc2n1 (stereo not drawn) [Quinoline-2-carboxylic acid [1-(1-ethylaminooxalyl-propylcarbamoyl)-3-methyl-butyl]-amide]	300
CNC(=O)C(=O)C(Cc1ccccc1)NC(=O)C(CC(C)C)NC(=O)OCc1ccccc1 (stereo not drawn) [[1-(1-Benzyl-2-methylcarbamoyl-2-oxo-ethylcarbamoyl)-3-methyl-butyl]-carbamic acid benzyl ester]	150
CC(C)CC(NC(=O)OCc1ccccc1)C(=O)NC(Cc1ccccc1)C(=O)C(=O)NCCNC(=O)CCCC[C@@H]1SC[C@@H]2NC(=O)N[C@@H]21 (stereo partly drawn) [[1-(1-Benzyl-2-oxo-2-{2-[5-((3aR,6S,6aS)-2-oxo-hexahydro-thieno[3,4-d]imidazol-6-yl)-pentanoylamino]-ethylcarbamoyl}-ethylcarbamoyl)-3-methyl-butyl]-carbamic acid benzyl ester]	160
CC(C)CC(NC(=O)OCc1ccccc1)C(=O)NC(Cc1ccccc1)C(=O)C(=O)NCC(O)c1cccc(Oc2ccc(Cl)c(Cl)c2)c1 (stereo not drawn) [[1-(1-Benzyl-2-{2-[3-(3,4-dichloro-phenoxy)-phenyl]-2-hydroxy-ethylcarbamoyl}-2-oxo-ethylcarbamoyl)-3-methyl-butyl]-carbamic acid benzyl ester]	120
CC(C)CC(NC(=O)OCc1ccccc1)C(=O)NC(Cc1ccccc1)C(=O)C(=O)NCC(O)c1cccc(Oc2cccc(C(F)(F)F)c2)c1 (stereo not drawn) [[1-(1-Benzyl-2-{2-hydroxy-2-[3-(3-trifluoromethyl-phenoxy)-phenyl]-ethylcarbamoyl}-2-oxo-ethylcarbamoyl)-3-methyl-butyl]-carbamic acid benzyl ester]	450
CCC(NC(=O)C(CC(C)C)NC(=O)OCc1ccccc1)C(=O)C(=O)NCc1ccccc1 (stereo not drawn) [[1-(1-Benzylaminooxalyl-propylcarbamoyl)-3-methyl-butyl]-carbamic acid benzyl ester]	350
CCC(NC(=O)C(CC(C)C)NC(=O)OCc1ccccc1)C(=O)C(=O)NCC(O)c1cccc(Oc2cccc(C(F)(F)F)c2)c1 (stereo not drawn) [[1-(1-{2-Hydroxy-2-[3-(3-trifluoromethyl-phenoxy)-phenyl]-ethylaminooxalyl}-propylcarbamoyl)-3-methyl-butyl]-carbamic acid benzyl ester]	280
CCC(NC(=O)C(CC(C)C)NC(=O)OCc1ccccc1)C(=O)C(=O)NCC(O)c1cccc(Oc2ccc(Cl)c(Cl)c2)c1 (stereo not drawn) [[1-(1-{2-[3-(3,4-Dichloro-phenoxy)-phenyl]-2-hydroxy-ethylaminooxalyl}-propylcarbamoyl)-3-methyl-butyl]-carbamic acid benzyl ester]	120
CCC(NC(=O)C(CC(C)C)NC(=O)OCc1ccccc1)C(=O)C(=O)NC (stereo not drawn) [[3-Methyl-1-(1-methylaminooxalyl-propylcarbamoyl)-butyl]-carbamic acid benzyl ester]	83
CCC(NC(=O)C(CC(C)C)NC(=O)OCc1ccccc1)C(=O)C(=O)NCCNC(=O)CCCC[C@@H]1SC[C@@H]2NC(=O)N[C@@H]21 (stereo partly drawn) [[3-Methyl-1-(1-{2-[5-((3aR,6S,6aS)-2-oxo-hexahydro-thieno[3,4-d]imidazol-6-yl)-pentanoylamino]-ethylaminooxalyl}-propylcarbamoyl)-butyl]-carbamic acid benzyl ester]	280
CCOC(CNC(=O)C(=O)C(CC)NC(=O)C(CC(C)C)NC(=O)OCc1ccccc1)OCC (stereo not drawn) [{1-[1-(2,2-Diethoxy-ethylaminooxalyl)-propylcarbamoyl]-3-methyl-butyl}-carbamic acid benzyl ester]	160
CCC(NC(=O)C(CC(C)C)NC(=O)OCc1ccccc1)C(=O)C(=O)NCC(OC)OC (stereo not drawn) [{1-[1-(2,2-Dimethoxy-ethylaminooxalyl)-propylcarbamoyl]-3-methyl-butyl}-carbamic acid benzyl ester]	100
CCC(NC(=O)C(CC(C)C)NC(=O)OCc1ccccc1)C(=O)C(=O)NCC(O)c1cccc2ccccc12 (stereo not drawn) [{1-[1-(2-Hydroxy-2-naphthalen-1-yl-ethylaminooxalyl)-propylcarbamoyl]-3-methyl-butyl}-carbamic acid benzyl ester]	170
